Converted amounts (≈) assume the structure as drawn. The source made the active and inactive calls. No cut-off for these calls is given here.
Columns and labels:
[1] = Dissociation constant, pKa of the compound; assay type: physicochemical
[2] = tested on: Staphylococcus aureus; test: Antibacterial activity against Staphylococcus aureus NCTC 8325 carrying shuttle vector pMC-SK after 16 to 20 hrs by broth microdilution method; assay type: functional
Outline: (§1)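 Broth microdilution in cation-adjusted Mueller Hinton broth. Compounds were serially diluted twofold in DMSO at 50-fold final strength (2% DMSO final). The inoculum was 1 × 10^4 cells per well. Plates were incubated at 37 °C for 16–20 h, and growth was read as absorbance at 600 nm.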

[3] = tested on: Staphylococcus aureus; test: Antibacterial activity against Staphylococcus aureus NCTC 8325 carrying shuttle vector pMC-SK with mepR gene after 16 to 20 hrs by broth microdilution method; assay type: functional; outline: as §1
[4] = tested on: Staphylococcus aureus; test: Antibacterial activity against MBX-1090-resistant Staphylococcus aureus isolate d20A1 carrying shuttle vector pMC-SK after 16 to 20 hrs by broth microdilution method; assay type: functional; outline: as §1
[5] = tested on: Staphylococcus aureus; test: Antibacterial activity against MBX-1090-resistant Staphylococcus aureus isolate d20A1 carrying shuttle vector pMC-SK with mepR gene after 16 to 20 hrs by broth microdilution method; assay type: functional; outline: as §1
[6] = tested on: Staphylococcus aureus; test: Antibacterial activity against Staphylococcus aureus NCTC 8325 after 16 to 20 hrs by broth microdilution method; assay type: functional; outline: as §1
[7] = tested on: Staphylococcus aureus; test: Antibacterial activity against Staphylococcus aureus NCTC 8325 after 16 to 20 hrs by broth microdilution method in presence of efflux pump inhibitor reserpine; assay type: functional
Outline: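 Broth microdilution in cation-adjusted MHB with reserpine at 20 µg/ml final in the medium as efflux inhibitor. Twofold DMSO dilutions were made (2% DMSO final) with 1 × 10^4 cells per well. Incubation was 37 °C for 16–20 h, with growth read at 600 nm.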

[8] = tested on: Staphylococcus aureus; test: Antibacterial activity against Staphylococcus aureus NCTC 8325 harboring genetic deletion of mepR gene after 16 to 20 hrs by broth microdilution method; assay type: functional; outline: as §1
[9] = tested on: Staphylococcus aureus; test: Antibacterial activity against Staphylococcus aureus NCTC 8325 harboring genetic deletion of mepRA gene after 16 to 20 hrs by broth microdilution method; assay type: functional; outline: as §1
[10] = tested on: Staphylococcus aureus; test: Antibacterial activity against Staphylococcus aureus NCTC 8325 carrying expression vector pG154 after 16 to 20 hrs by broth microdilution method; assay type: functional; outline: as §1
[11] = tested on: Staphylococcus aureus; test: Antibacterial activity against Staphylococcus aureus NCTC 8325 carrying expression vector pG154 after 16 to 20 hrs by broth microdilution method in presence of anhydrous tetracycline; assay type: functional
Outline: (§2)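 Broth microdilution in cation-adjusted MHB containing anhydrous tetracycline at 100 ng/ml final to induce the pG154 expression vector. Twofold DMSO compound dilutions were used (2% DMSO final) with 1 × 10^4 cells per well. Incubation was 37 °C for 16–20 h, and absorbance was read at 600 nm.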

[12] = tested on: Staphylococcus aureus; test: Antibacterial activity against Staphylococcus aureus NCTC 8325 carrying expression vector pG154 with mepA gene after 16 to 20 hrs by broth microdilution method; assay type: functional; outline: as §1
[13] = tested on: Staphylococcus aureus; test: Antibacterial activity against Staphylococcus aureus NCTC 8325 carrying expression vector pG154 with mepA gene after 16 to 20 hrs by broth microdilution method in presence of anhydrous tetracycline; assay type: functional; outline: as §2
[14] = tested on: Staphylococcus aureus; test: Antibacterial activity against Staphylococcus aureus NCTC 8325 harboring genetic deletion of mepRA gene and carrying expression vector pG154 after 16 to 20 hrs by broth microdilution method; assay type: functional; outline: as §1
[15] = tested on: Staphylococcus aureus; test: Antibacterial activity against Staphylococcus aureus NCTC 8325 harboring genetic deletion of mepRA gene and carrying expression vector pG154 after 16 to 20 hrs by broth microdilution method in presence of anhydrous tetracycline; assay type: functional; outline: as §2
[16] = tested on: Staphylococcus aureus; test: Antibacterial activity against Staphylococcus aureus NCTC 8325 harboring genetic deletion of mepRA gene and carrying expression vector pG154 with mepA gene after 16 to 20 hrs by broth microdilution method; assay type: functional; outline: as §1
[17] = tested on: Staphylococcus aureus; test: Antibacterial activity against Staphylococcus aureus NCTC 8325 harboring genetic deletion of mepRA gene and carrying expression vector pG154 with mepA gene after 16 to 20 hrs by broth microdilution method in presence of anhydrous tetracycline; assay type: functional; outline: as §2
[18] = Selectivity ratio of MIC for MBX-1090-resistant Staphylococcus aureus isolate d20A1 to MIC for Staphylococcus aureus NCTC 8325; assay type: functional
Outline: (§3)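 Ratio of resistant-mutant MIC to NCTC 8325 MIC. Both MICs came from broth microdilution in cation-adjusted MHB with 2% DMSO final and 1 × 10^4 cells per well, incubated at 37 °C for 16–20 h and read at 600 nm.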

[19] = Selectivity ratio of MIC for MBX-1090-resistant Staphylococcus aureus isolate d20B1 to MIC for Staphylococcus aureus NCTC 8325; assay type: functional; outline: as §3
[20] = Selectivity ratio of MIC for MBX-1090-resistant Staphylococcus aureus isolate d20C1 to MIC for Staphylococcus aureus NCTC 8325; assay type: functional; outline: as §3
[21] = tested on: Staphylococcus aureus; test: Induction of mepA gene expression in Staphylococcus aureus NCTC 8325 at 0.8 ug/ml by RT-PCR analysis; assay type: functional, organism-based
Outline: (§4)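 NCTC 8325 diluted 1/200 in TSB and grown at 37 °C (250 rpm) to OD600 0.3. 5 ml aliquots exposed 3 h to compound or DMSO (2% final), triplicate cultures pooled. RNA was DNase-treated and 1 µg primed with random hexamers for cDNA, with a no-RT control. mepA signal normalized to rho, untreated set to 1. Mean of three experiments ± SD.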

[22] = tested on: Staphylococcus aureus; test: Induction of mepR gene expression in Staphylococcus aureus NCTC 8325 at 0.8 ug/ml by RT-PCR analysis; assay type: functional, organism-based
[23] = tested on: Staphylococcus aureus; test: Upregulation of mepR gene expression in MBX-1090-resistant Staphylococcus aureus isolate d20A1 at 0.8 ug/ml by RT-PCR analysis relative to wild type; assay type: functional
[24] = tested on: Staphylococcus aureus; test: Upregulation of mepA gene expression in MBX-1090-resistant Staphylococcus aureus isolate d20A1 at 0.8 ug/ml by RT-PCR analysis relative to wild type; assay type: functional
[25] = tested on: Staphylococcus aureus; test: Upregulation of mepB gene expression in MBX-1090-resistant Staphylococcus aureus isolate d20A1 at 0.8 ug/ml by RT-PCR analysis relative to wild type; assay type: functional
[26] = tested on: Staphylococcus aureus; test: Upregulation of conventional hypothetical protein mRNA expression in MBX-1090-resistant Staphylococcus aureus isolate d20A1 at 0.8 ug/ml by RT-PCR analysis relative to wild type; assay type: functional
[27] = tested on: Staphylococcus aureus; test: Downregulation of protein A gene expression in MBX-1090-resistant Staphylococcus aureus isolate d20A1 at 0.8 ug/ml by RT-PCR analysis relative to wild type; assay type: functional
[28] = tested on: Staphylococcus aureus; test: Downregulation of ribH gene expression in MBX-1090-resistant Staphylococcus aureus isolate d20A1 at 0.8 ug/ml by RT-PCR analysis relative to wild type; assay type: functional
[29] = tested on: Staphylococcus aureus; test: Downregulation of ribA gene expression in MBX-1090-resistant Staphylococcus aureus isolate d20A1 at 0.8 ug/ml by RT-PCR analysis relative to wild type; assay type: functional
[30] = tested on: Staphylococcus aureus; test: Downregulation of ribE gene expression in MBX-1090-resistant Staphylococcus aureus isolate d20A1 at 0.8 ug/ml by RT-PCR analysis relative to wild type; assay type: functional
[31] = tested on: Staphylococcus aureus; test: Downregulation of ribD gene expression in MBX-1090-resistant Staphylococcus aureus isolate d20A1 at 0.8 ug/ml by RT-PCR analysis relative to wild type; assay type: functional
[32] = tested on: Staphylococcus aureus; test: microbe, parasite or virus in culture; conditions: isolate d20A1
[33] = tested on: Staphylococcus aureus; test: Upregulation of mepA gene expression in MBX-1090-resistant Staphylococcus aureus isolate d20A1 at 50 ug/ml by RT-PCR analysis relative to wild type; assay type: functional
[34] = tested on: Staphylococcus aureus; test: Upregulation of mepB gene expression in MBX-1090-resistant Staphylococcus aureus isolate d20A1 at 50 ug/ml by RT-PCR analysis relative to wild type; assay type: functional
[35] = tested on: Staphylococcus aureus; test: Upregulation of conventional hypothetical protein mRNA expression in MBX-1090-resistant Staphylococcus aureus isolate d20A1 at 50 ug/ml by RT-PCR analysis relative to wild type; assay type: functional
[36] = tested on: Staphylococcus aureus; test: Modulation of protein A gene expression in MBX-1090-resistant Staphylococcus aureus isolate d20A1 at 50 ug/ml by RT-PCR analysis relative to wild type; assay type: functional
[37] = tested on: Staphylococcus aureus; test: Downregulation of ribH gene expression in MBX-1090-resistant Staphylococcus aureus isolate d20A1 at 50 ug/ml by RT-PCR analysis relative to wild type; assay type: functional
[38] = tested on: Staphylococcus aureus; test: Downregulation of ribA gene expression in MBX-1090-resistant Staphylococcus aureus isolate d20A1 at 50 ug/ml by RT-PCR analysis relative to wild type; assay type: functional
[39] = tested on: Staphylococcus aureus; test: Downregulation of ribE gene expression in MBX-1090-resistant Staphylococcus aureus isolate d20A1 at 50 ug/ml by RT-PCR analysis relative to wild type; assay type: functional
[40] = tested on: Staphylococcus aureus; test: Downregulation of ribD gene expression in MBX-1090-resistant Staphylococcus aureus isolate d20A1 at 50 ug/ml by RT-PCR analysis relative to wild type; assay type: functional
[41] = tested on: Staphylococcus aureus; test: Upregulation of mepR gene expression in MBX-1090-resistant Staphylococcus aureus isolate d20A1 at 50 ug/ml by RT-PCR analysis relative to wild type; assay type: functional
[42] = tested on: Staphylococcus aureus; test: Selectivity ratio of MIC for Staphylococcus aureus NCTC 8325 harboring genetic deletion of mepRA gene and carrying expression vector pG154 with mepA gene in presence of anhydrous tetracycline to MIC for Staphylococcus aureus NCTC 8325 harboring genetic deletion of mepRA gene and carrying expression vector pG154 with mepA gene; assay type: functional
Outline: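 Ratio of the MIC with anhydrous tetracycline (100 ng/ml final, induces pG154-mepA) to the MIC without it. Both came from broth microdilution in cation-adjusted MHB with 2% DMSO and 1 × 10^4 cells per well, incubated at 37 °C for 16–20 h and read at 600 nm.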

[43] = tested on: Staphylococcus aureus; test: Induction of mepA gene expression in Staphylococcus aureus NCTC 8325 at 0.5 ug/ml by RT-PCR analysis; assay type: functional, organism-based; outline: as §4
[44] = tested on: Staphylococcus aureus; test: Induction of mepR gene expression in Staphylococcus aureus NCTC 8325 at 0.5 ug/ml by RT-PCR analysis; assay type: functional, organism-based

| SMILES | MIC [6] [µg/mL] | MIC [7] [µg/mL] | MIC [8] [µg/mL] | MIC [9] [µg/mL] | MIC [10] [µg/mL] | MIC [11] [µg/mL] | MIC [12] [µg/mL] | MIC [13] [µg/mL] | MIC [14] [µg/mL] | MIC [15] [µg/mL] | MIC [16] [µg/mL] | MIC [17] [µg/mL] | Selectivity ratio [18] | MIC [32] [µg/mL] | other results |
| --- | --- | --- | --- | --- | --- | --- | --- | --- | --- | --- | --- | --- | --- | --- | --- |
| C(=C\c1cc2ccc(C3=NCCN3)cc2[nH]1)/c1cc2ccc(C3=NCCN3)cc2[nH]1 | 1 (≈ 2.53 µM) | 0.5 | 4 (≈ 10.1 µM) | 1 (≈ 2.53 µM) | 1 (≈ 2.53 µM) | 1 | 1 (≈ 2.53 µM) | 8 | 1 (≈ 2.53 µM) | 1 | 1 (≈ 2.53 µM) | 4 | 8 | 8 (≈ 20.3 µM) | pKa [1]: 9.6; MIC [2]: 1 µg/mL (≈ 2.53 µM); MIC [3]: 1 µg/mL (≈ 2.53 µM); MIC [4]: 8 µg/mL (≈ 20.3 µM); MIC [5]: 1 µg/mL (≈ 2.53 µM); Selectivity ratio [19]: 8; Selectivity ratio [20]: 8; Activity [21]: inactive; Activity [22]: inactive; fold change (FC) [23]: 1.7; fold change (FC) [24]: 2; fold change (FC) [25]: 1; fold change (FC) [26]: 15.3; fold change (FC) [27]: 3.1; fold change (FC) [28]: 1.9; fold change (FC) [29]: 3; fold change (FC) [30]: 2.6; fold change (FC) [31]: 1.4 |
| Cn1cc(NC(=O)c2cc(NC(=O)c3cc(NC=O)cn3C)cn2C)cc1C(=O)NCCC(=N)N [STALLIMYCIN] | 50 (≈ 104 µM) | 50 | 100 (≈ 208 µM) | 100 (≈ 208 µM) | 50 (≈ 104 µM) | 50 | 50 (≈ 104 µM) | 50 | 50 (≈ 104 µM) | 50 | 50 (≈ 104 µM) | 50 | 4 | 200 (≈ 415 µM) | fold change (FC) [33]: 72.6; fold change (FC) [34]: 25.5; fold change (FC) [35]: 14.2; fold change (FC) [36]: 2; fold change (FC) [37]: 2.7; fold change (FC) [38]: 1.9; fold change (FC) [39]: 1.5; fold change (FC) [40]: 1.6; fold change (FC) [41]: 39.2 |
| c1cc2cc(-c3ccc4cc(C5=NCCN5)[nH]c4c3)[nH]c2cc1C1=NCCN1 | 0.5 (≈ 1.36 µM) | 0.25 | 1 (≈ 2.71 µM) | 0.5 (≈ 1.36 µM) | 0.5 (≈ 1.36 µM) | 0.5 | 0.5 (≈ 1.36 µM) | 4 | 0.5 (≈ 1.36 µM) | 0.5 | 0.5 (≈ 1.36 µM) | 1 | 4 | 2 (≈ 5.43 µM) | Selectivity ratio [42]: 2; Activity [43]: Active; Activity [44]: Active |

— ChEMBL document CHEMBL1157072 (Bioorg Med Chem, 2010)
